In the RNAGym collection of RNA variant scans (doi:10.1126/science.aae0568):
Fewer inactive variants are shown than the library holds.

B1: tRNA (parent)
chain: GUUCCGUUGGCGUAAUGGUAACGCGUCUCCCUCCUAAGGAGAAGACUGCGGGUUCGAGUCCCGUACGGAACG

Variants of: B1
Experiment: yeast fitness relative to wild type (ratio to wild type); higher = fitter; tRNA-Arg(CCU), competitive growth, 37 C, YPD
Procedure, shortened: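 For this measurement, the tRNA-Arg(CCU) gene was varied by chemical synthesis at a 3% per-site mutation rate across 69 sites, and each variant was placed at the native genomic locus in Saccharomyces cerevisiae. The pooled strains went through a 24-hour competition in YPD at 37°C in six parallel replicates, with amplicons from start and end populations read by 100-nucleotide paired-end sequencing. Darwinian fitness relative to wild type followed from the change in each genotype's frequency. Genotypes needed ≥ 100 starting reads, and estimates < 0.5 were set to 0.5.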

Variant | yeast fitness
GUUCCGUUGGCGUAAUGGUAACGCGUCUCCCUGCUAAGGAGAAGACUGCGGGUUCGGGUCGCAUGUGGAACG | ≤ 0.5
GUUACGUUGGCGUAAUAGUAACGCGUCUCCCUCCUAAGGAGAAGACUGCGGGUUCGAGUGCCGUACGGAACG | 0.697
GUUCCGUUGGCGUAAUGGUAACGCGUUUCCCUCCUAAGGAGAAGACUGCGGGUUCGAGUCCCGUACGGAACG | 0.995
GUUCGGUUGGCGUAGUGGUAGCGCCUCUCCCUUCUAAGGAGAAGACUGCGGGUUCGAGUCCCGUACGAAACG | ≤ 0.5
GUACCGUUGGCGUAAUGGUAACGCGUCUCCCUCCUACGGAGAACUCUGCGGGUUCGAGUCCCGUACGGAACG | ≤ 0.5
GUUCCGUUGGCGUAAUAGUAACGCGUCUCCCUCCUAAGGAGGAGACUGCGGGUUCGAGUCCCGAACGGAACG | 0.58
GUUACGUUAGCGUAAUGGUAACGUGUCUCUCUCCUGAGGAGAAGACUGCGGGUUCGAGUCCCGUACAGAACG | 0.565
GUUCCGUUGGCGGAAUGGUAACGGGUCUCCCUCCUAAGGAGAAGACUGCGAGUUCGAGUCCCGUACGGAACG | ≤ 0.5
GUUCCGUCGGGGUAAUGGUAACGCGUCUCCCUCCUAAGGAGAAGACUGCGGGUUCGAGUCCCGUACGGAACG | 0.686
GUUCCGUUGGCGUACUAGUAACGCGUCUAUCUCCUAAGGAGAAGACUGCGGGUUCGAGUCCGGAACGGAACG | ≤ 0.5
GUUCCAUUGGCGUAAUGGUAACGCGACUCCCUCCUAAGGAGAAGACUGCGGGUUCGAGUCACGUACGGAACG | ≤ 0.5
GUUCCGUUGGCGUCAUGGUAACGCGUGUCCCUCCUAAGGAGAAGAGUGCGGGUUCGAGUCCCGUACGGAACG | 0.619
GUUCCGUUGGGGUAAUGGUAACGCGUCUCCCUCCUAAGGAGAAGACUGUAGGUUCGAGUCUCGUACGGAACG | ≤ 0.5
GUUCCGAUGGCGUAAUGGUAACGCGUCUCCCUCCUAAGGAGAAAACUGCGGGUUCGAGUCCCGUACGGAACG | 0.755
GUUCCGUUGGCGUAAUGGUAACGCGUCUCCCUCCUAAGGAGCAGACUGCGGGUUCGCGUCACGUACGGAACG | ≤ 0.5
GUUCCGUUGGCGUAAUGGUAACGCGUCUCCCUCCUAAGGAGCAGACUGGAGGUUCGAGUCCCGUACGGAACG | 0.507
GUUCCGUUGGCGUAAUGGGUACGCGUCUCCCUCCUAAGGAGAAGACUGCGGGUUCGAGUCCCGUACGGUACG | 0.86
GUUCCGUUGGAGUAAUGGUAACGCGUCUCCAUCCUAAGGAGAACACUGCGGGUUCGAGUCCCGUACGGAACG | ≤ 0.5
GUUCCGUUGGCGUAAUGGUAACGCGUCUCCCUCCUAAGGAGAAGAUUGCGGGUUCGAGUCACGUACAGAACG | 0.568
GUUCCGUUGGCGUAAUGGUAACGCGUCUCCCUCCUAAGGAGAAGACUGCGGGUUCGAGUCUCGUACGAAGCG | 0.648
GUUCCGUUGGCGUAAUGGUAACGCGACUCCCUCCUAGGGAGAAGACUGCGGGUUCGAGUCCCGAACGGAACG | ≤ 0.5
GUUCCGUUGGCGUAAUGGUAACGCGUCCCCCUCCUAAGGCGAAGACUGCGGGUUCGAGUCCCGUACGGAACG | 0.902
GUUCCGUUGGUGUAUUGGUAACGCGUCUCCCUCCUAAGGAGAAGACUGCGGGUUCGAGUCCCGUACGGAACG | 0.757
GUUCCGUUGGCGUAAUGGUACCGCGUCUCCCUCCUAAGGAGAAGCCUGCGGGUUCGAGUCCCGUACGGAACG | 0.73
GUUUCGUUGGCGUAAUGGUCACGCGUCUCACUCCUAAGGAGAAGACUGCGGGUUAGAGUCCCGUACAGAACG | 0.53

Variant | yeast fitness
GUACAGUUGGCGUAAUGGUAACGCGUCUCCCUCCUAAGGAGAAGACUGCGGGUUCGAGUCCCGUACGGAACG | 0.806
GUUCCGUUGGCGUAAUGGUAACGCGUCUCCCUCCUAAGGAGUAGACUGCGGGUUCGAGCCCCGAACGGAACG | ≤ 0.5
GUUCCGUUGCCGUAAUGGUAACGCGUCUCCCUCCUAGGGAGAAGACUGCGGGUUCGAGUCCCGUACGGAACG | 0.656
GUUCUGUUGGCGAAAUGGUAACGCGUCUGCAUCCUAAGGAGAAGACUGCGGGUUCGAGUCCCCUACGGAACG | 0.533
GUUCCGUUGGCGAAAUGGUCACGCGUCUCCCUCCUAAGGAGAAGACUGCGGGUUCGAGUCCCGUACGGAACG | 0.715
GUUCUGUAGGCGUAAUGCUAACACGUCUCCCUCCUAAGGAGAAGACUGCGGGUUCGAGUCCCGUACGGAACG | ≤ 0.5
GUUCCGUUGGCGUAAUGGUAACGCGUCUCCCUCCUAAGGUGAAGACUGCGCGUUCGAGUCCCGUACGGAACG | 0.518
GUUCCGUUGGCCUAAUGGUAACGCGUCUCCCCCCUACGGAGAAGGCUGCGGGUUCGCGUCCCGUACGGAACG | ≤ 0.5
GUUCCGUUGGCGUAAUGGUAACGCCUCUCCCUUCUAAGGAGAAGACUGAGGGAUCGAGUCCCGUACGGAACG | ≤ 0.5
GUUCCGUUGGCGUAAUGGUAACGCGUCUCCCUCCUCACGAGAAGACUGCGGGUUCGAGUCCCGUACGGAACG | 0.524
GUUCCGUUGGCGUAAUGGUAACGCCUCUCCCGCCUAAAGAGAAGACUGCGGGUUCGAGUCUCGUACGGAACG | ≤ 0.5
GUUCCGUUGGCGUAAUGGUAACGCGUCUCCCUCCUAAGGAGAAGUCUGUGGGUUCGAGUCCCGAACGGAACG | 0.571
GUUCCGUUGGCGUAAUGGUAACGCGUCUCCCUCCUAAGGAGAACACUGCCGGUGCGAGUCGCGCACGGAACG | ≤ 0.5
GUUGUGUUGGCGUAAUGGUAACGCGUCUCCCUCCUAAGGAGAACACUGCGGGUUCGAGUCCCGUACGGAACG | ≤ 0.5
GUUCCGUUGGCGUAAUGGUAACGCGUCUCCCUCCUAAGGAGAAGACUGCGGGUUCGAGUCCCGUAUGCAACG | 0.779
GUCCCGUUGGCGUAAUGGUAACGCGUCUCACUCCCAAGAAGCGGAUUGCGGGUUCGAGUCCCGUCCGGAACG | ≤ 0.5
GUUCCGUUGGAGUAAUGGUAACGCGUCUCCCUCCUAAGGAGAAGACUGCGGGUUCGUGUCCCGUACGGAACG | ≤ 0.5
GUCCCCGUGGCGUAAUGGUAACGGGUAACCCUCCUAAGGAAAAGACUGCGGGUUCGAGUCCCGUACGGAACG | 0.618
GUUCCGUUGGCGUAAUGGUAACGCGCCUCCCUCCUAAGGACAAGACUGCGGGUUCGAGUCCCGUACGGAACG | 0.947
GUUCCGUUGGCGUAAUGGUAACGCGUCUCCCCCCUAAGGAGACGACUGCGGGUUCGAGUCCCGUUCGGAACG | 0.503
GGUACGUUGGCGUAACGGUAACGCGUCUCCUUCCUAAGGAGAAGACUGCGGGUUCGAGUCCCGUACGGAUCG | ≤ 0.5
GUUCCGUUGGCGUAAUGGUAAUGCGUCUCCCUCCUAAGGACAAGACUGCGGGUUCGAGUCCCGUACGGAACG | 0.698
GUUGCGUUGGCGUAAUGGUAACGCGUCUCCCUCCUGAGGAGAAGCCUGCGGGUUCGAGUCUGGUACGGAACG | ≤ 0.5
GUUCCCUUGGCGUAAUGGUCACGCGUCUCCCUCCCAAGGGGUAGACUGCGGGUUCGAAUCCCAUACAGAACG | ≤ 0.5
GUUCCGUUAGUGUAAUGGUAACGCGUCUACCUCCUAAGGAGAAGACUGCGGGGUCGAGUCCCGUACGGAACG | ≤ 0.5

Variant | yeast fitness
GUUCCGUUGGCGUAAUGGUAACGCGUCUCCCUCCUAAGGUGAAGACUGCGGGUUCAACUCCCGUACGGAACG | 0.786
GUUCCGUUGGCGUACUGGUAACGCGUCUCCCUCCUAAGGAGAAGACUGCGGGUUCGAGUCCCGUAUGGAACG | 0.605
GUUCCGUUGGCGUAAUGGUAACGAGUCUCCCUCCUUAGGAGAAGACUGCGGGUUAGAGUCCCGUACGGAACG | ≤ 0.5
GUUCCGUUGGCGUAAUGGUAACGCGUCUCCCUCCUAAGGAGAAGACUGCGGGUUCGAGUACCGUAUGGAACG | 0.608
GUUCCCUUGGCGUAAUGGUAACGCGUCUCCCUCCUAAGGAGAAGGCUGCGGGUUCGAGUCCCGUACGGAACG | 0.823
GUUCCGUUGCCGUAAUGGUAAAGGGCCUCCCUCCUAAGGAGAAGACUGCGGGAUCGAGUCCCGUACGGAACG | ≤ 0.5
GUUCCGUUGGCGUCACGGUAACGCGUCUCCCUCCUAAGGAGAAGACUGCGCGUUCGAAUACCGUACGGAACG | ≤ 0.5
GUUCCGUUGGCGUAAUGGUAACGCGUCUCCCUCCUAAGGAGAAGCCUGCGGGUUCGAGUACCGUACGGAACG | 0.62
GUUCCGUUGGGGUAAUGGUAACGCGUCUCCCUCCUAAGAAGAAGACUGCGGGUUCGAGUCCCGUACGGAACG | 0.63
GUUCCGUUGGCGUAAUGGUAAGGGGUCUCCCUCCUAAGGAGAAGACUGCAGGUUCGAGUCCCGUACGGAACG | 0.694
GUUCCGUUGGCGUGAUGGUAACGCGUAUCCCUCCUAAGGAGAAGUCUGCGGGUUCGAGUCCCGUACCGAACG | 0.521
GUUCCGCUGGCGUAAUGGUAACGCGUCUCCCUCCUAAGGAGAAGACUGUGGGUUAGAGUCCCGUACGGAACG | ≤ 0.5
GUUCCGUUGGCGUAAUGGUAACCCGUCUCCCUCCUACGGAGAAGACUGCGGGUUCGAGUCCCGUACGGAACG | 0.656
GUUCCGUUGGCGUAUUGGUACCGGGUCUUCCUCCUAAGGAGCAGACUGCGGGUUCGAGGCCCGUACUGAACG | ≤ 0.5
GUUCCGUUGGCGUAAUGGUAACGUGUCUCCCUCCUAAGGAGAGGACUGCGGGUUCGAGUACCGUACGGAACG | ≤ 0.5
GUUCCGUUGGCGUAAUGGCAACCCGUCUCCCUCCUAAGGAGAAGACUGCGGGUUCGAGUCGCGUACGGAACG | ≤ 0.5
GUUCUGUUGGCGUAAUGGCAACGCGUCUCCCUCCUAAGGAGAAGACUGCGGGUUAGACUCCCGUACGGAACG | ≤ 0.5
GUACCAUUGGCGUAAUGGUAACGCCUCUCCCUCCUAAGGAGACGACUGCGGGUUCGAGUCCCGUACGGAACG | 0.614
GUGCCGUUGGCGUAAUAGUAACGCGUCUCUCUCCUAAGGAGAAGACUGCGGGUUCGAGUCCCGUACGGUACG | ≤ 0.5
GUUCCGUUGGCGUAAUGGUAACGCGUAUCCUUCCUAAGGAGAGGACUGCGGGUUCGAGUCUCGUCCGGAACG | 0.501
GUUCAGUUGGCCUAAUGCUAACGCGUCUCAGUCCUAAGGAGAAGACUGCGGGUGCGAGUCCCGUGCGGAACG | ≤ 0.5
GAUCCGUUGGCGUAAUGGUAACGCGUCUCCCUCCUAAGGAGAAGACGGCGGGUUCGAGUCCCGUAUGGAACG | ≤ 0.5
GUUCCGUUGGCGGAAUGGUAACGAGUCUCCCUCCUAAGGAGAAGAGUGCGGAUUCGAGUCCCGUACGGAACG | ≤ 0.5
GUUCCGUUGGCGUGAUGGUACCGCGUCUCGCUCCUAAGGAGAAGACUGCGGGUUCGUGUCCCGUACGGAACG | ≤ 0.5
GUUCCGUUGGCGUAGUAGUAACGCGUCUCCCUCCUAAGGAGAAGACUGCGGGUUCGAGUCCCGUACGGAACG | 0.881
